RGS7-Gao reg: RGS7-Galphao binding modulators, primary screen, biochemical, multiplexed bead flow cytometry; Guanine nucleotide-binding protein G(o) subunit alpha (Homo sapiens), P09471; hit rate 0.35% among 220,000; actives lie on both sides; binding response (% of control), % at 10 µM; AID 1439, 2008; in the data active = binding response below about 49% or above about 150%; inconclusive = no clear call, values can overlap the other calls; inactive = in between;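 note: fluorescent Galphao held in activated GDP-AlF4 state binding bead-coupled RGS7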
Target sequence (P09471 whole entry, looked up): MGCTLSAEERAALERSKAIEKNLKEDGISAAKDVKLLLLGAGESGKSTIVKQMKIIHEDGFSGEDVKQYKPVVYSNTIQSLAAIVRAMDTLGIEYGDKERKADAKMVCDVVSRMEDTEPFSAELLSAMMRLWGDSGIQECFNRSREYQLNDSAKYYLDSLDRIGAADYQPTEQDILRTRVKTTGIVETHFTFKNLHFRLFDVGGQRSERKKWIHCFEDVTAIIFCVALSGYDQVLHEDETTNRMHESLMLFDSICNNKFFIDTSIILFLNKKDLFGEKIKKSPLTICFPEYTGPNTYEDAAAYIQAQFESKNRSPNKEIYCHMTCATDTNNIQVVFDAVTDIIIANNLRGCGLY
Calb biofilm kill: clotrimazole potentiators killing C. albicans biofilm, primary screen, 4-compound mixtures; inhibition, % at 7.6 µM; hit rate 0.02% among 120,000; AID 1242, 2008; C. albicans biofilm persisters + clotrimazole, fluorescence viability; primary screen in compound mixtures of four per well;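 note: compounds exposed to preformed 24 h biofilms for 48 h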
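Incubation: 24 h biofilm formation, then 48 h compound exposure, 37 °C | Material: C. albicans biofilms | Buffer or medium: RPMI/MOPS medium, pH 7.0 | Measured by: 2-h Alamar Blue fluorescence, 535/590 nm excitation/emission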
RGS16-Gao HTS: modulators of RGS16 binding to Galphao, primary screen, biochemical, human proteins, multiplexed bead flow cytometry. Regulator of G-protein signaling 16 (Homo sapiens) + Guanine nucleotide-binding protein …. AID 1441, 2008. bead-based flow cytometry RGS16-Galphao binding, fluorescence; actives lie on both sides. binding response (% of control), % at 10 µM. hit rate 0.38% among 220,000;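 note: Galphao activated by GDP with aluminum fluoride before binding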
RGS8-Gao: RGS8-Galphao binding modulators, primary screen, biochemical, multiplexed bead flow cytometry. actives lie on both sides. response (percent of control binding), % at 10 µM. hit rate 0.34% among 220,000; in the data active = response below about 60% or above about 140%; inactive = in between;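 note: Galphao activated as the GDP aluminium fluoride complex binding bead-coupled RGS8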
RGS4-Gao reg: modulators of RGS4 binding to Galphao, primary screen, biochemical, multiplexed bead flow cytometry; actives lie on both sides; binding response (% of control), % at 10 µM; hit rate 0.33% among 220,000; in the data active = binding response below about 49% or above about 150%; inactive = in between;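 note: fluorescent Galphao activated with aluminum fluoride binding bead-coupled RGS4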
RGS4-Gao HTS: modulators of RGS–Galpha-o binding, primary screen, biochemical, multiplexed beads, flow cytometry, RGS4/7/8/16/19; shares compounds with RGS16-Gao HTS; multiplexed bead flow cytometry; RGS4–Galpha-o binding response, % at 10 µM; hit rate 99% among 1,600;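 note: fluorescently labeled Galpha-o bound to GDP with aluminium fluoride binding biotinylated RGS beads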
Avidin counter: disruption of biotin probe capture by avidin, counter-screen for RGS protein interaction modulators, biochemical, flow cytometry, bead-based. shares compounds with RGS16-Gao HTS. streptavidin beads, fluorescein-biotin binding. inhibition, % at 10 µM. 1,700 tested, under 10 active;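 active = inhibition above 50%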;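 note: median green fluorescence of gated singlet beads compared with DMSO control wells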
RGS8-Gao confirm: RGS8-Galphao binding modulators, confirmation, biochemical, multiplexed bead flow cytometry, single concentration. shares compounds with RGS16-Gao HTS. bead-based flow cytometry RGS8-Galphao binding, fluorescence; actives lie on both sides. binding response (% of control), % at 10 µM. hit rate 3% among 1,700. AID 1836, 2009; in the data active = binding response below about 72% or above about 130%; inactive = in between;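 note: Galphao activated as GDP AlF4 complex before binding bead RGS8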
RGS7-Gao single: RGS7-Galphao binding modulators, confirmation, biochemical, multiplexed bead flow cytometry, single concentration | bead-based flow cytometry RGS7-Galphao binding; actives lie on both sides | shares compounds with RGS16-Gao HTS | response (percent of control binding), % at 10 µM | hit rate 7.8% among 1,700 | AID 1837, 2009; in the data active = response below about 75% or above about 130%; inactive = in between;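 note: fluorescent Galphao activated with GDP and aluminum fluoride binding bead-coupled RGS7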
RGS16-Gao conf: modulators of RGS16-Galphao protein binding, confirmation, biochemical, single concentration, multiplexed bead flow cytometry; hit rate 4% among 1,700; bead-based flow cytometry; actives lie on both sides; shares compounds with RGS16-Gao HTS; response (% of control binding), % at 10 µM; in the data active = response below about 74% or above about 130%; inactive = in between;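 note: Galphao activated as the GDP aluminium fluoride complex binding bead-coupled RGS16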
RGS4-Gao single: modulators of RGS4-Galphao protein binding, confirmation, biochemical, single concentration, multiplexed bead flow cytometry; actives lie on both sides; hit rate 4% among 1,700; shares compounds with RGS16-Gao HTS; binding response (% of control), % at 10 µM; in the data active = binding response below about 74% or above about 130%; inactive = in between
RGS19-Gao single: regulators of RGS19-Galphao binding, confirmation, biochemical, single point, multiplexed bead flow cytometry; shares compounds with RGS16-Gao HTS; bead-based flow cytometry RGS19-Galphao binding; actives lie on both sides; response (percent of control binding), % at 10 µM; hit rate 5% among 1,700; AID 1841, 2009; in the data active = response below about 50% or above about 160%; inactive = in between
Target sequence (P09471 whole entry, looked up): as above
Target sequence (P49795 whole entry, looked up): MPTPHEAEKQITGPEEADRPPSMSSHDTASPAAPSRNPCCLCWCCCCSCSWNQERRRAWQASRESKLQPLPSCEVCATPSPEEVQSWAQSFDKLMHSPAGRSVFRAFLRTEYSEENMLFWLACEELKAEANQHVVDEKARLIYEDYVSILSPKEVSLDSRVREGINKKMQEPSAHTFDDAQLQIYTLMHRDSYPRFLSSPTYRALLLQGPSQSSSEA
A number is an active result; - = inactive; ? = inconclusive; . = not tested or not shown; [ ] = remark or other dose. The list is not random: actives were taken first. Their share in the collection is about 0.74%. Unless noted, the rule behind the calls is not given here.

SMILES	RGS7-Gao reg	Calb biofilm kill	RGS16-Gao HTS	RGS8-Gao	RGS4-Gao reg	Avidin counter	RGS8-Gao confirm	RGS7-Gao single	RGS16-Gao conf	RGS4-Gao single	RGS19-Gao single	others
Nc1nc(-c2ccccn2)nc(N)c1Cc1ccc(Cl)cc1Cl	-	-	-	-	-	.	.	.	.	.	.
COc1ccccc1-c1c(C)nn2c(N3CCC(C)CC3)cc(C)nc12	?	-	10.9	21.9	16.9	-	-	-	-	-	-
Cc1ccc(-c2nn[nH]n2)o1	151.2[activator]	.	-	-	-	-	-	-	-	-	-	RGS4-Gao HTS=122.9
C/C=C(\C)C(=O)NCCN1C2=NC[C@H](Cc3ccccc3)N2C[C@H]1Cc1ccc(O)cc1	20.4	-	19.0	24.4	34.3	-	-	-	-	-	-
C/C(=N/NC(N)=S)c1ccc(Br)s1	-	-	-	-	-	.	.	.	.	.	.
Cc1ccc(N(C(=O)Nc2ccccc2)C2=NCCC2)cc1	?	-	-	-	44.2	-	-	46.8	-	57.4	-
C#CCOC(=O)C(NC(=O)c1ccccc1)=C(C)C	-	.	-38	-	-	-	-	-	-	-	-	RGS4-Gao HTS=78
CC(=O)C1C(c2ccc(F)cc2)c2c(noc2C)CC1(C)O (stereo not drawn)	?	-	-	-	-	.	.	.	.	.	.
COc1ccc(C(=O)C2CCCN(Cc3cccn3-c3ccc(Cl)cn3)C2)c(OC)c1 (stereo not drawn)	-	-	-	-	-	.	.	.	.	.	.
Cc1nnc2sc(SCC(=O)Nc3cccc(Cl)c3)nn2c1=O	-	-	-	-	-	.	.	.	.	.	.
O=C1N(Cc2cccnc2)C[C@@H]2C[C@@H](c3cccc(Oc4ccccc4)c3)N3CCC[C@@]123	?	-	-	-	-	.	.	.	.	.	.
Cc1nc(Br)c(Br)c(C)c1Br	?	-	-	-	-	.	.	.	.	.	.
CCN1CCN(Cc2c(O)ccc3c2O/C(=C\C=C\c2ccccc2)C3=O)CC1	-	-	186.6[activator]	-	-	-	-	-	-	-	-	RGS4-Gao HTS=105.7
CCN(CC(=O)Nc1ccc2c(c1)OCCO2)c1ccc(S(=O)(=O)N2CCOCC2)cn1	-	.	-83	-	-	-	-	-	-	-	-	RGS4-Gao HTS=80
O=C(Nc1ccccc1)N(C1=NCCC1)c1ccccc1	?	-	-	-	-	.	.	.	.	.	.
CC1=C(C(=O)Nc2ccc(F)c(F)c2)C(c2cccs2)NC(=S)N1 (stereo not drawn)	-	-	-	-	-	.	.	.	.	.	.
Cc1c(-c2ccccc2)[n+](=O)c(-c2ccc(Cl)cc2)c(C)n1[O-]	-	-	-	-	-	.	.	.	.	.	.
O=C(c1ccco1)c1coc2c1cc(O)c1ccccc12	-	-	-	-	-	.	.	.	.	.	.
CC(C)n1c2ccccc2c2nnc(SCC(=O)Nc3ccccc3C(=O)O)nc21	-	-	-	-	-	.	.	.	.	.	.
Cc1ccc(-n2c(Cn3c(C)nc4ccccc43)n[nH]c2=S)cc1	-	-	-1.4	-	-	-	-	-	-	-	-	RGS4-Gao HTS=85.7
Cc1cc(C)n(C(=O)COc2ccc([N+](=O)[O-])cc2)n1	-	-	-	-	-	.	.	.	.	.	.
Cc1nn(C)cc1CN1CCCC(C(=O)c2ccc(-c3ccccc3)cc2)C1 (stereo not drawn)	-	-	-	-	-	.	.	.	.	.	.
CC(C)C1C(c2ccccc2)NC(c2ccccc2)CC1(O)c1ccc(F)cc1 (stereo not drawn)	?	-	-	-	-	.	.	.	.	.	.
Cc1cc(NC(=O)CSc2nnc(-c3ccco3)o2)no1	-	.	.	-	-	-	-	-	-	-	-
O=C(CNC(=O)/C(=C\c1ccccc1)NC(=O)c1ccc(Br)cc1)OCc1ccccc1	-	.	-	-	-	.	.	.	.	.	.
SMILES	RGS7-Gao reg	Calb biofilm kill	RGS16-Gao HTS	RGS8-Gao	RGS4-Gao reg	Avidin counter	RGS8-Gao confirm	RGS7-Gao single	RGS16-Gao conf	RGS4-Gao single	RGS19-Gao single	others
O=S(=O)(c1cccs1)N1CCN(c2ccc(O)cc2)CC1	?	-	-	-	-	.	.	.	.	.	.
O=C(/C=N/O)Nc1ccc2sc3ccccc3c2c1	?	-	-	-	-	.	.	.	.	.	.
O=C(NCCO)Nc1ccc2nc(-c3ccco3)c(-c3ccco3)nc2c1	40	-	17	48	-	.	.	.	.	.	.	RGS4-Gao HTS=66
CC1=C(C#N)C(/C=N/OCc2ccc(F)cc2Cl)CC(=O)N1 (stereo not drawn)	-	-	-	-	-	.	.	.	.	.	.
O=C(CNC(=O)c1ccccc1)NCc1ccc(Cl)cc1	150[activator]	-	-	-	-	-	-	-	-	-	-	RGS4-Gao HTS=104
CCOC(=O)c1c(C)nc(SCC(N)=O)c(C#N)c1-c1ccccc1	-	-	182[activator]	-	-	-	-	-	-	-	-	RGS4-Gao HTS=111
Cc1ccc(C(CC(=O)NCCCN(C)C)c2ccc(OC(C)C)cc2)cc1 (stereo not drawn)	?	-	-	-	-	.	.	.	.	.	.
Cc1ccc(-c2nn[nH]n2)cc1Cl	?	-	-	-	-	.	.	.	.	.	.
CC(=O)N/N=C(\C)c1cccc(NC(=O)c2cccs2)c1	-112.2	-	-	33.8	-635.8	-	-	-	-	-	-
OC12CCCCC1C(c1ccc3c(c1)OCO3)N(Cc1ccc(F)cc1)CC2 (stereo not drawn)	-	.	-	-	-	.	.	.	.	.	.
Cc1ccc(CNC(=O)COC(=O)c2c(C)noc2C)cc1	-	.	-	-	156.6[activator]	-	-	-	-	-	-
CCCc1cc(-n2ccnc2)n2c(nc3ccccc32)c1C#N	151.3[activator]	.	192.0[activator]	-	162.5[activator]	-	-	-	-	-	-
Cc1cc(C)cc(C(=O)NCC(=O)OCc2c(C)noc2C)c1	-0.1	-	1.9	15.3	15.7	-	-	-	-	-	-
O=C(NCC1(c2ccccc2)CCCC1)C(=O)N1CCOCC1	-	-	21	-	-	-	-	-	-	-	-	RGS4-Gao HTS=83

From PubChem
